The results in this text go back to ChEMBL document CHEMBL5344463, “Design, Synthesis, and Antifungal Activity of 3-Substituted-2(5H)-Oxaboroles” (ACS Med Chem Lett, 2024).

Series [1] concerns Saccharomyces cerevisiae. In words: Antimicrobial activity against Saccharomyces cerevisiae assessed as growth inhibition at 50 ug/ml in liquid medium by liquid MIC assay. Type of series: functional, organism-based. Conditions: dose 50.0 µg/ml. An outline of the steps: (§1)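 Single-concentration liquid-medium growth screen of non-spore-forming microbes, run at 50 and 12.5 μg/mL. Growth is read by absorbance.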

The next series deals with H9c2. In words: Cytotoxicity against rat H9c2 cells assessed as cell viability at 100 uM incubated for 24 hrs by CCk8 dye assay. Type of series: toxicity, cell-based. The following applies: h9c2, 24 h. The method in brief:
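Rat myoblast H9c2 cells are exposed to 100 μM compound for 24 h. Viability is normalized to PBS no-treatment control. Values are mean ± SEM, n = 3.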

For the next series, the system named is Erythrocyte. Nature of the series: Hemolytic activity in sheep erythrocytes assessed as cell lysis at 50 to 100 uM measured after 1 hr. The class given is toxicity, cell-based, Ovis aries. Conditions: dose 50-100 µM. An outline of the steps:
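Erythrocytes are exposed to compound at 50 and 100 μM for 1 h. Lysis is normalized to a Triton X-100 positive control. Values are mean ± SEM, n = 3.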

Series [2] has as its system Trichophyton mentagrophytes. Nature of the series: Antifungal activity against Trichophyton mentagrophytes assessed as growth inhibition incubated for 48 hrs in solid agar medium by solid MIC assay. The class given is functional. The method in brief: (§2)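 Dose-dependent solid-agar MIC assay for spore-forming fungi (liquid media unusable because mycelia clump and block absorbance). Compound tested at […] in agar. Fungal growth scored visually as white mycelia on the plates. MIC is taken from biological replicates.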

In another series the test system is Penicillium chrysogenum. In words: Antifungal activity against Penicillium chrysogenum assessed as growth inhibition incubated for 48 hrs in solid agar medium by solid MIC assay. Type of series: functional. The method in brief: as §2
Another series concerns Aspergillus flavus. Nature of the series: Antifungal activity against Aspergillus flavus assessed as growth inhibition incubated for 48 hrs in solid agar medium by solid MIC assay. The class given is functional. An outline of the steps:
as §2

The test system of series [3] is Candida albicans. In words: Antifungal activity against Candida albicans assessed as growth inhibition incubated for 48 hrs in solid agar medium by solid MIC assay. The class given is functional.
Series [4] relates to Saccharomyces cerevisiae. In words: Antimicrobial activity against Saccharomyces cerevisiae assessed as growth inhibition incubated for 48 hrs in solid agar medium by solid MIC assay. Type of series: functional.
The next series has as its system Bacillus cereus. Nature of the series: Antibacterial activity against Bacillus cereus assessed as growth inhibition incubated for 48 hrs in solid agar medium by solid MIC assay. Type of series: functional.
Series [5] concerns Staphylococcus aureus. In words: Antibacterial activity against methicillin-resistant Staphylococcus aureus assessed as growth inhibition incubated for 48 hrs in solid agar medium by solid MIC assay. Type of series: functional.
A further series deals with Pseudomonas aeruginosa. In words: Antibacterial activity against Pseudomonas aeruginosa deltaMexAB-OprM assessed as growth inhibition incubated for 48 hrs in solid agar medium by solid MIC assay. The class given is functional.
For series [6], the system named is Candida albicans. In words: Antifungal activity against Candida albicans assessed as growth inhibition at 50 ug/ml in liquid medium by liquid MIC assay. Type of series: functional, organism-based. Conditions: dose 50.0 µg/ml. An outline of the steps:
as §1

Series [7] deals with Staphylococcus aureus. Nature of the series: Antibacterial activity against methicillin-resistant Staphylococcus aureus assessed as growth inhibition at 50 ug/ml in liquid medium by liquid MIC assay. Conditions: dose 50.0 µg/ml. The class given is functional, organism-based. An outline of the steps: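 Single-point growth-inhibition screen in liquid medium against nonspore-forming organisms. Compound tested at 50 and 12.5 μg/mL, growth read by absorbance, and reported at the 50 μg/mL level.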

The subject of the next series is Escherichia coli. Nature of the series: Antibacterial activity against Escherichia coli ATCC 25922 assessed as growth inhibition incubated for 48 hrs in liquid medium by microbroth dilution assay. Conditions: ATCC 25922, 48 h.

≈ marks a conversion by molar mass, not a printed value. Calls of active or inactive are those of the source.

Take `CCCc1ccc(C2=CCOB2O)cc1`: the outcome with Saccharomyces cerevisiae [1] was Active. Besides, the Activity result with H9c2 and in the series on Erythrocyte was “Non-Toxic” each time.

As for NYSTATIN, the MIC is 3.13 µg/mL in series [2]; 1.56 µg/mL in the series on Penicillium chrysogenum; 2.6 µg/mL with Aspergillus flavus; 0.78 µg/mL in the series on Candida albicans [3]; 1.56 µg/mL in the series on Saccharomyces cerevisiae [4]; more than 50 µg/mL with Bacillus cereus. For the same compound, the minimal inhibitory concentration (MIC) in the series with Staphylococcus aureus [5] and with Pseudomonas aeruginosa was more than 50 µg/mL throughout.

In the case of `Cc1cccc(C2=CCOB2O)c1`, the outcome in the series with Saccharomyces cerevisiae [1] was Active. For the same compound, the Activity result in the series on H9c2 and in the series on Erythrocyte was “Non-Toxic” each time.

Regarding `OB1OCC=C1c1ccc2occc2c1`, the result in the series on Candida albicans [6] and in the series with Saccharomyces cerevisiae [1] was Active. The Activity result with H9c2 and in the series with Erythrocyte was “Non-Toxic” each time.

For `OB1OCC=C1c1cccc(I)c1`, the result with Candida albicans [6] and in the series on Saccharomyces cerevisiae [1] was Active. Further, the outcome in the series on Staphylococcus aureus [7] was inactive. Also, the Activity result with H9c2 and in the series on Erythrocyte was “Non-Toxic” throughout.

On to `OB1OCC=C1C1=CCCCC1`, for which the outcome in the series with Saccharomyces cerevisiae [1] was Active.

Take `CC(C)(C)c1ccc(C2=CCOB2O)cc1`: the Activity result with H9c2 and in the series with Erythrocyte was “Non-Toxic” in each case.

With `OB1OCC=C1c1cccc(Br)c1`, the result in the series with Candida albicans [6] and with Saccharomyces cerevisiae [1] was Active. Further, the Activity result with H9c2 and in the series on Erythrocyte was “Non-Toxic” each time.

As to `OB1OCC=C1c1ccccc1`, in the series on Saccharomyces cerevisiae [1], the result was Active.

In the case of `OB1OCC=C1c1ccc(Br)cc1`, the outcome with Candida albicans [6] and with Saccharomyces cerevisiae [1] was Active. Further, the Activity entry in the series with H9c2 and in the series on Erythrocyte was “Non-Toxic” throughout.

As to `OB1OCC=C1c1cccc(F)c1`, the outcome in the series with Saccharomyces cerevisiae [1] was Active. Further, the Activity entry in the series with H9c2 and in the series with Erythrocyte was “Non-Toxic” each time.

For the compound `OB1OCC=C1c1ccccc1Cl`, the result in the series on Saccharomyces cerevisiae [1] was Active.

As for `OB1OCc2cc(F)ccc21` [TAVABOROLE], in the series on Staphylococcus aureus [5], the MIC was more than 50 µg/mL. In addition, the Activity entry in the series on H9c2 and in the series with Erythrocyte was “Non-Toxic” in each case.

Regarding `Cc1cc(F)cc(C2=CCOB2O)c1`, in the series on Saccharomyces cerevisiae [1], the outcome was Active. Further, the Activity result with H9c2 and in the series on Erythrocyte was “Non-Toxic” throughout. In addition, the MIC with Escherichia coli is more than 50 µg/mL.

Regarding `COc1cccc(C2=CCOB2O)c1`, in the series on Saccharomyces cerevisiae [1], the result was Active.

With `OB1OCC=C1c1ccc(OC(F)(F)F)cc1`, the outcome in the series with Candida albicans [6] and with Saccharomyces cerevisiae [1] was Active. The Activity entry in the series with H9c2 and in the series on Erythrocyte was “Non-Toxic” each time.

`OB1OCC=C1c1ccc(Cl)cc1`: the outcome in the series on Candida albicans [6] and in the series with Saccharomyces cerevisiae [1] was Active. For the same compound, the Activity result with H9c2 and in the series on Erythrocyte was “Non-Toxic” in each case.

Consider `OB1OCC=C1c1ccccc1F`, for which the outcome with Saccharomyces cerevisiae [1] was Active. Also, the Activity entry in the series with H9c2 and with Erythrocyte was “Non-Toxic” each time.

In the case of `OB1OCC=C1c1ccc(F)cc1`, the result in the series on Candida albicans [6] was Active. Besides, the Activity entry in the series with H9c2 and in the series with Erythrocyte was “Non-Toxic” each time. In the series on Escherichia coli, the MIC is 42 µg/mL (≈ 236 µM).

With `Cc1ccc(C2=CCOB2O)cc1`, the outcome in the series with Saccharomyces cerevisiae [1] was Active. In addition, the Activity result with H9c2 and in the series with Erythrocyte was “Non-Toxic” throughout. Also, in the series on Escherichia coli, the MIC turned out to be 42 µg/mL (≈ 241 µM).

On to `OB1OCC=C1c1cccc(Cl)c1`, for which, in the series on Saccharomyces cerevisiae [1], the outcome was Active. The Activity result with H9c2 and in the series with Erythrocyte was “Non-Toxic” in each case.

`OB1OCC=C1c1cccs1`: in the series on Saccharomyces cerevisiae [1], the outcome was Active. Besides, the MIC with Escherichia coli is 42 µg/mL (≈ 253 µM).

For the compound `OB1OCC=C1c1ccc2ccccc2c1`, the Activity entry in the series on H9c2 and in the series with Erythrocyte was “Non-Toxic” each time.

Broadly, the MIC is the smallest concentration in the dilution series that meets the test's criterion for growth inhibition.
